Results on three compounds are retold here after article PMC2774150 (Apmis, 2008).

The structures appear in SMILES notation. “Also recorded” adds a separate entry of the source. Where two headings read alike, the source gives them in different places.

The conditions of data set [1]: cited from earlier work.
Data set [2] relates to H4 acetylation in MCF-7 model. The data set can be described thus: Experiment 1: H4 acetylation in vivo, MCF-7 xenograft. More on the design: species or system NMRI nude mice. To be noted: 100 mg/kg single i.v., 1 h. Put shortly: (§1)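 Female NMRI nude mice, 6–8 weeks old, received about 10^7 cells with matrigel s.c. into the flank under Hypnorm/Dormicum. They were given 100 mg/kg test compound i.v. or vehicle (L-arginine 200 mg/kg in isotonic sterile saline) and killed after 1 h. Formalin-fixed, paraffin-embedded tumors were immunostained for acetylated H4 (mouse monoclonal T25, acetyl-Lys8/Lys12, 1:13,000; TEG pH 9 retrieval; EnVision+/DAB) and scored 0–3.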

Data set [3] relates to H4 acetylation in A2780 xenograft tumor. The experiment in a line: Experiment 4: H4 acetylation score in A2780 tumor. In kind it is in vivo, NMRI nude mice. Put shortly: (§2)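 Groups of 3–4 NMRI nude mice with s.c. A2780 xenografts (500–1000 mg) received a single 200 mg/kg test compound dose i.v. or vehicle (L-arginine 400 mg/kg in isotonic sterile saline). Mice were killed at 15 min, 30 min, 1, 2 or 3 h. Tumor and spleen were halved, and one part was immunostained with T25 anti-acetyl-H4. Scores were 0–3 per mouse, averaged per time point.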

The test system of data set [4] is H4 acetylation in A548 lung cancer model. The experiment in a line: Experiment 1: H4 acetylation in vivo, A549 xenograft. More on the design: species or system NMRI nude mice. Particulars: 100 mg/kg single i.v., 1 h. In a few lines:
as §1

Data set [5] deals with H4 acetylation in A2780 biopsies and tumors. The data set can be described thus: Experiment 3: time dependence of H4 acetylation in A2780 biopsies and tumors. In kind it is in vivo, NMRI nude mice. Particulars: for H4 acetylation, 1 h biopsy / H4 acetylation, 2 h biopsy / H4 acetylation, 3 h biopsy / H4 acetylation, 3 h tumor / H4 acetylation, 6 h biopsy / H4 acetylation, 6 h tumor: individual mice. Put shortly:
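Sixteen NMRI nude mice with small (300–400 mg) or large (1500–1800 mg) A2780 s.c. tumors received 100 mg/kg test compound i.v. at time zero. A pretreatment biopsy (large tumors only) and one post-dose 18G needle biopsy (1–6 h) were taken under isoflurane. Whole tumors were excised at 3, 6 or 24 h. Paraffin sections were stained with T25 anti-acetyl-H4 (1:13,000) and scored 0–3.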

Another data set concerns H4 acetylation in spleen. The experiment in a line: Experiment 4: H4 acetylation score in spleen. In kind it is in vivo, NMRI nude mice. Particulars: 200 mg/kg i.v. In a few lines:
as §2

Data set [6] has as its system acetylated H4 in A2780 ovarian cancer cells. The data set can be described thus: H4 acetylation by immunohistochemistry in paraffin-embedded A2780 cell blocks. In kind it is cell-based, human. Particulars: 1 μM for 1 h.
Data set [7] concerns p21 expression in A2780 xenograft. The experiment in a line: Experiment 3: p21 expression in A2780 biopsies and tumors. In kind it is in vivo, NMRI nude mice. In a few lines: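 In A2780 xenografts (small 300–400 mg or large 1500–1800 mg), mice received 100 mg/kg test compound i.v. Pretreatment (large tumors) and post-dose needle biopsies were taken between 1 and 6 h; whole tumors were taken at 3, 6 or 24 h. Paraffin sections were immunostained for p21 (monoclonal EA10, 1:80; TEG pH 9 retrieval; EnVision+/DAB) and nuclear versus cytoplasmic staining was recorded.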

Data set [8] is described as follows: Experiment 4: belinostat in plasma, tumor and spleen by LC-MS/MS. In kind it is in vivo, NMRI nude mice. In a few lines:
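A2780 xenograft mice received 200 mg/kg i.v. once; lithium-heparin plasma, tumor and spleen were collected at 15 min–3 h. Plasma was protein-precipitated with a 13C-labelled internal standard, dried and redissolved in 10% HCOOH/ACN. Tissues were homogenized in water/ACN/methanol containing internal standard (1 μg/ml). Analysis used LC-MS/MS on UPLC C18 (0.05% HCOOH/ACN, 5 min gradient, 0.5 ml/min), reporting ng/ml plasma and ng/g tissue.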

Data set [9] deals with H4 acetylation in HCT-116 colon cancer model. The data set can be described thus: Experiment 1: H4 acetylation in vivo, HCT-116 xenograft. More on the design: species or system NMRI nude mice. Particulars: 100 mg/kg single i.v., 1 h. Put shortly:
as §1

Data set [10] relates to H4 acetylation in histones extracted from A2780 cells. Particulars: cited from earlier work.
Data set [11] has as its system H4 acetylation in peripheral blood from A2780 xenografts. Particulars: 3 h after treatment, 40 mg/kg i.p.; cited from earlier work.
For data set [12], the system named is H4 acetylation in PC-3 prostate cancer model. The experiment in a line: Experiment 1: H4 acetylation in vivo, PC-3 xenograft. More on the design: species or system NMRI nude mice. To be noted: 100 mg/kg single i.v., 1 h. Put shortly: as §1
Data set [13] deals with H4 acetylation in A2780 ovarian cancer model. The data set can be described thus: Experiment 1: H4 acetylation in vivo, A2780 xenograft. More on the design: species or system NMRI nude mice. Particulars: 100 mg/kg single i.v., 1 h. In a few lines: as §1
Data set [14] deals with acetylated H4 in A2780 xenograft. The experiment in a line: Experiment 2: H4 acetylation in A2780 biopsies and representative tumors. In kind it is in vivo, NMRI nude mice. Particulars: 100 mg/kg i.v., 1 h, A2780, Fig. 4A. Put shortly:
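Mice bearing HCT-116, A2780, PC-3 or MCF-7 tumors (500–1000 mg) received 100 mg/kg test compound i.v. or vehicle and were killed after 1 h. Biopsies were taken with an 18G needle, aspirating while rotating. Biopsies and the remaining tumor were formalin-fixed, paraffin-embedded and stained with anti-acetyl-H4 T25 (1:13,000). Staining was scored negative, weak, moderate or strong (0–3).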

For data set [15], the system named is H4 acetylation in peripheral canine blood. To be noted: 10 min after i.v. infusion given over 45 min, total dose 50 mg/kg; cited from earlier work.
Data set [16] deals with histone acetylation in peripheral blood lymphocytes. To be noted: clinical study; cited from earlier work.
Setting [17] is: 200 mg/kg i.v., individual mice.
[18] abbreviates: 200 mg/kg i.v., individual mice, listed as Belinostat.
The mark [19] stands for this setting: single treatment 200 mg/kg i.v.
Setting [20] is: 100 mg/kg i.v., large tumors (1500–1800 mg).
The mark [21] stands for this setting: 100 mg/kg i.v., small tumors (300–400 mg).
Setting [22] is: individual mice, listed as Belinostat.

`Nc1ccccc1NC(=O)c1ccc(CNC(=O)OCc2cccnc2)cc1` [MS-275]: the “pharmacokinetics (linearity)” value in data set [1] is “linear, dose-independent”.
For the compound `O=C(/C=C/c1cccc(S(=O)(=O)Nc2ccccc2)c1)NO` [belinostat], the H4 acetylation entry in data set [2] is “Weak”. In addition, in data set [3] (setting [17]), the “H4 acetylation (score), tumor, 15 min” value is listed as “weak-to-moderate”; the “H4 acetylation (score), tumor, 1 h” value is “strong (strong (score=3))”; the “H4 acetylation (score), tumor, 3 h” value is “weak and moderate”. In data set [3] (setting [18]), the “H4 acetylation (score), tumor, 15 min” value is recorded as “Moderate (2); also recorded: No (0); also recorded: Weak (1)”; the “H4 acetylation (score), tumor, 30 min” value is listed as “Moderate (2); also recorded: Strong (3); also recorded: Weak (1)”; the “H4 acetylation (score), tumor, 1 h” value is on record as “Strong (3)”; the “H4 acetylation (score), tumor, 2 h” value is reported as “Moderate (2); also recorded: Strong (3)”. Further, the “H4 acetylation (score), tumor, 3 h” value in [3] (setting [18]) is given as “Moderate (2); also recorded: Weak (1)”. For the same compound, in data set [3] (200 mg/kg i.v., score 0-3), the “H4 acetylation score, tumor, mean, 15 min” value was determined as 1.25; the “H4 acetylation score, tumor, mean, 30 min” value came out at 2; the “H4 acetylation score, tumor, mean, 1 h” value turned out to be 3; the “H4 acetylation score, tumor, mean, 2 h” value was 2.33. Also, the “H4 acetylation score, tumor, mean, 3 h” value in [3] (200 mg/kg i.v., score 0-3) is on record as 1.67. Also, in data set [3] (setting [19]), the “time at which increased acetylated H4 was detected in tumor tissue” value was found to be 15 min and the “time of maximal H4 acetylation level” value turned out to be 1 h. Moreover, the H4 acetylation result in data set [4] is given as “caused H4 acetylation”. For the same compound, in data set [5] (100 mg/kg i.v.), the “H4 acetylation after 6 and 24 h” value is “weak or no”; the “H4 acetylation, general findings at 3 h” value is listed as “weak or moderate”. Also, in data set [5] (100 mg/kg i.v., 1 h after treatment), the “H4 acetylation in biopsy, same mouse (Fig. 4B)” value is given as “strong (strong (score=3))”. For the same compound, in data set [5] (100 mg/kg i.v., 3 h after treatment), the “removed tumors with strong H4 acetylation” value was 1/10. This compound also came in with an acetylation period in data set [5] (100 mg/kg i.v., Experiment 3, not extended at 200 mg/kg) of 1 to 2 h. The “H4 acetylation in tumor, same mouse (Fig. 4B)” value in data set [5] (100 mg/kg i.v., after 3 h) was “weak (weak (score=1))”. For the same compound, in [5] (setting [20]), the “H4 acetylation, 1 h biopsy” value is “Strong”; the “H4 acetylation, 2 h biopsy” value is reported as “Strong”; the “H4 acetylation, 3 h biopsy” value is given as “Strong”; the “H4 acetylation, 3 h tumor” value was “Moderate and Weak”. Moreover, in data set [5] (setting [20]), the “H4 acetylation, 6 h biopsy” value is reported as “Weak” and the “H4 acetylation, 6 h tumor” value is listed as “Weak”. In addition, in data set [5] (100 mg/kg i.v., n=4), the “H4 acetylation, all biopsies collected 2 h after treatment” value is “strong (strong (score=3))”. For the same compound, the “H4 acetylation, all biopsies collected 1 h after treatment” value in data set [5] (100 mg/kg i.v., n=5) is “strong (strong (score=3))”. In addition, in [5] (setting [21]), the “H4 acetylation, 1 h biopsy” value was “Strong”; the “H4 acetylation, 2 h biopsy” value is reported as “Strong”; the “H4 acetylation, 3 h biopsy” value is listed as “Moderate; also recorded: Strong”; the “H4 acetylation, 3 h tumor” value is “Weak and Moderate and Strong”. In data set [5] (setting [21]), the “H4 acetylation, 6 h biopsy” value was “Weak” and the “H4 acetylation, 6 h tumor” value is listed as “Weak”. In addition, the “time at which H4 acetylation reached base line level” value in [5] (after treatment, A2780 xenograft) came out at 3 h. Besides, the “H4 acetylation (score), spleen, 2 h” value in the data set with H4 acetylation in spleen (individual mice) is “Moderate (2)”. For the same compound, in the data set with H4 acetylation in spleen (setting [22]), the “H4 acetylation (score), spleen, 15 min” value is reported as “Moderate (2); also recorded: Weak (1)”; the “H4 acetylation (score), spleen, 30 min” value is “Strong (3); also recorded: Moderate (2)”; the “H4 acetylation (score), spleen, 1 h” value is listed as “Strong (3); also recorded: Moderate (2)”; the “H4 acetylation (score), spleen, 3 h” value was “Weak (1); also recorded: No (0)”. Further, in the data set on H4 acetylation in spleen (score 0-3), the “H4 acetylation score, spleen, mean, 15 min” value turned out to be 1.5; the “H4 acetylation score, spleen, mean, 30 min” value stood at 2.5; the “H4 acetylation score, spleen, mean, 1 h” value worked out at 2.75; the “H4 acetylation score, spleen, mean, 2 h” value stood at 2. Further, the “H4 acetylation score, spleen, mean, 3 h” value in the data set with H4 acetylation in spleen (score 0-3) is listed as 0.67. In addition, in data set [6], the H4 acetylation result is reported as “strong (strong (score=3))”. The “biopsies with moderate cytoplasmic p21 expression” value in data set [7] (100 mg/kg i.v., 2 h, one of four biopsies) was 25%. Also, in [7] (100 mg/kg i.v., 3 h, 10 tumors), the “tumors with strong cytoplasmic p21 expression” value is 10% and the “tumors with weak cytoplasmic p21 expression” value came to 50%. In addition, in data set [7] (100 mg/kg i.v., 6 h), the “cytoplasmic p21 expression, all biopsies removed after 6 h” value is listed as “moderate-to-strong”. The “tumors with strong cytoplasmic p21 expression” value in data set [7] (100 mg/kg i.v., 6 h, four tumors) came to 25%. In addition, the “cytoplasmic p21 expression after 24 h” value in [7] (100 mg/kg i.v., 24 h) is “disappeared”. Moreover, the “time of p21 induction in the cytoplasm” value in [7] (after belinostat treatment) was “about 3 h”. The “distribution to tumor and spleen tissue” value in data set [8] (200 mg/kg i.v. single dose) is listed as “similar”. Further, the “belinostat plasma concentration at maximal acetylation” value in [8] (200 mg/kg i.v., 1 h after treatment, Fig. 8) was “above 10^3 ng/ml”. In [9], the H4 acetylation result is “caused H4 acetylation”. Moreover, in [10] (30 min after treatment with 1 μM), the “H4 acetylation in histones extracted from A2780 cells” value is recorded as “increased”. Besides, the “H4 acetylation in histones extracted from A2780 cells” value in [10] (3 h after treatment, 1 μM) is “returned to base line levels”. In addition, the “H4 acetylation in peripheral blood from A2780 xenografts” value in data set [11] was “returned to base line levels”. For the same compound, the H4 acetylation result in [12] was “Weak”. The H4 acetylation signal entry in data set [13] was “strongest signal”. For the same compound, the “H4 acetylation in both biopsies and tumors” value in [14] is “strong (III) or moderate (IV)”. Moreover, in [15], the “H4 acetylation in peripheral canine blood” value was “increased”.
As to `O=C(CCCCCCC(=O)Nc1ccccc1)NO` [vorinostat, suberoylanilide hydroxamic acid], the “half-life of acetylated histones at higher doses” value in [16] is listed as “increased”. Also, the “pharmacokinetics (linearity)” value in data set [1] (dose proportional increases in Cmax and AUC) was “linear”.
